In paper PMC8386104 (RSC Chemical Biology, 2020):
Bridge positions count the residues as written; N and C are the ends. Ends that are not written are not given here. Peptide text beside a SMILES is read from it.

Columns and labels:
[1] = Stability of peptides in human serum; type: in vitro ADME; conditions: 25% (v/v) human serum, pH 7.5
Method in brief: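 Peptide (50 μM final) was held 0, 1, 2, 4, 8 and 24 h in 25% (v/v) human serum in PBS (pH 7.5). Serum proteins were precipitated with ACN containing 2% TFA. The full-length peptide peak (MS-confirmed) was quantified by RP-HPLC at 215 nm as a percentage of 0 h recovery. A PBS-only incubation served as control. Single experiment, three technical replicates.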

MDM2 = MDM2 (Homo sapiens, UniProt Q00987); assay: Fluorescence polarization competition, F-pDI:MDM2; type: binding; conditions: for IC50, inhibition of F-pDI:MDM2 interaction: fluorescence polarization, 10 nM F-pDI, 8 nM MDM2, Tris buffer, three technical replicates
MDMX = biological target: T1, MDMX (Homo sapiens, UniProt O15151); assay: Fluorescence polarization competition, F-pDI:MDMX; type: binding; conditions: for IC50, inhibition of F-pDI:MDMX interaction: fluorescence polarization, 10 nM F-pDI, 45 nM MDMX, Tris buffer, three technical replicates
T1 sequence (O15151 1-490): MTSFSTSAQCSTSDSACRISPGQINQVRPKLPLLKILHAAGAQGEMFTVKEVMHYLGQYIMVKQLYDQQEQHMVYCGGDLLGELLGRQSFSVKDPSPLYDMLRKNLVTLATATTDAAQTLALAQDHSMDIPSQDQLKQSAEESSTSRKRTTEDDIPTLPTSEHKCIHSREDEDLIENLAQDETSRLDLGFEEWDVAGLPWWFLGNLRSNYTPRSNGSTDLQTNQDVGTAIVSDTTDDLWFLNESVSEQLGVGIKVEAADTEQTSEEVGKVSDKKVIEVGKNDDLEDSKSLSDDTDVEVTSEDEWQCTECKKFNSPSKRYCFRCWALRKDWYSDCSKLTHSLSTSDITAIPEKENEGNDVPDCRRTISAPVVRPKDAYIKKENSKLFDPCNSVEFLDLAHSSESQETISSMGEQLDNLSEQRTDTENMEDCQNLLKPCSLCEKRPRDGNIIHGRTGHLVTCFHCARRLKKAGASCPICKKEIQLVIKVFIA
Method in brief: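 Competition fluorescence polarization with fluorescein-labeled pDI (p53 mimic) bound to MDMX, read at 489/515 nm. F-pDI:MDMX signal defined 0% inhibition and free F-pDI in Tris buffer 100%. Percent inhibition was taken from the change in polarization relative to F-pDI. IC50 came from Hill-fitted dose-response curves; three technical replicates.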

MM96L melanoma cells = assay: Cell toxicity, resazurin, MM96L; type: cell-based, human; conditions: p53 WT, 24 h, 0.25–32 μM peptide, mean ± SD, three independent experiments
Method in brief: (§1)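 5000 cells/well were exposed to serially diluted peptide (0.25–32 μM) for 24 h at 37 °C, 5% CO2. Viability was read by resazurin-to-resorufin fluorescence (ex 560, em 585 nm), with 0.1% Triton X-100 set as 100% toxicity and PBS as 0%. CC50 came from a Hill-slope saturation fit. Mean ± SD of three independent experiments on different days.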

[2] = Cell toxicity, resazurin, HaCaT; type: cell-based; conditions: human, HaCaT keratinocyte cells
Method in brief: (§2)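 Peptides serially diluted (0.25–32 μM) and incubated 24 h at 37 °C, 5% CO2 with 5000 cells/well. HEK293 was grown in DMEM and HaCaT in RPMI with 2 mM L-glutamine and 10 mM sodium pyruvate, both with 10% FBS and penicillin/streptomycin. Resazurin-to-resorufin fluorescence was read at 560/585 nm. Triton X-100 (0.1%) set 100% and PBS 0% toxicity. CC50 came from Hill-fitted curves; three independent experiments.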

MCF7 breast cancer cells = assay: Cell toxicity, resazurin, MCF7; type: cell-based, human; conditions: p53 WT, 24 h, 0.25–32 μM peptide, mean ± SD, three independent experiments
Method in brief: as §1

[3] = test system: HeLa cervical cancer cells; assay: Cell toxicity, resazurin, HeLa; type: cell-based, human; conditions: cervix, p53 WT (rep), 24 h, 0.25–32 μM peptide, mean ± SD, three independent experiments
Method in brief: as §1

[4] = test system: HCT116 colorectal cancer cells; assay: Cell toxicity, resazurin, HCT116; type: cell-based, human; conditions: p53 WT, 24 h, 0.25–32 μM peptide, mean ± SD, three independent experiments
Method in brief: as §1

[5] = Cell toxicity, resazurin, HEK293; type: cell-based; conditions: human, HEK293 embryonic kidney cells
Method in brief: as §2

[6] = Cell toxicity, resazurin, PBMCs; type: cell-based; conditions: human, peripheral blood mononuclear cells (PBMCs)
Method in brief: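 Heparinized blood from healthy donors was diluted 1:1 with PBS, separated on Ficoll-Paque (1400 rpm, 30 min) and the interface layer washed three times in PBS. Cells (5000/well) received serially diluted peptide (0.25–32 μM) for 24 h at 37 °C, 5% CO2, then a resazurin read at 560/585 nm. Triton X-100 (0.1%) set 100%, PBS 0%. CC50 came from a Hill fit; single experiment, three donors.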

RBC hemolysis = type: cell-based; conditions: human, red blood cells (RBCs), 0.25% v/v
Method in brief: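 Donor RBCs were pelleted (4000 rpm, 1 min) and washed three times in PBS. Peptides diluted in PBS (0.25–32 μM) were incubated with RBCs (0.25% v/v final) for 1 h at 37 °C. After pelleting, supernatant A415 gave released hemoglobin. Triton X-100 (0.1% final) set 100% and PBS 0% hemolysis. Single experiment, RBCs from three donors.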

MDA-MB-231 cells [7] = assay: Internalization of labeled peptides, flow cytometry, MDA-MB-231; type: cell-based, human; conditions: read-out: FC50 (peptide concentration to detect fluorescence in 50% of cells), MDA-MB-231, 1 h, serum free medium, 0.06–2 μM labeled peptide, 10 000 cells, at least two independent experiments
Method in brief: (§3)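 Cells were grown in DMEM with 10% FBS and seeded at 10^5 per well overnight (37 °C, 5% CO2). Serial dilutions of Alexa Fluor 488-labeled peptide in serum-free medium were added for 1 h, then cells were harvested. Flow cytometry used ex 488 nm/em 530/30 nm at 330 V, and readings were repeated after Trypan Blue quench (0.02% w/v final). % fluorescent cells was taken above the no-peptide threshold, and FC50 was fitted by Hill equation.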

MCF7 cells = assay: Internalization of labeled peptides, flow cytometry, MCF7; type: cell-based, human; conditions: read-out: FC50 (peptide concentration to detect fluorescence in 50% of cells), MCF7, 1 h, serum free medium, 0.06–2 μM labeled peptide, 10 000 cells, at least two independent experiments
Method in brief: as §3

MM96L cells = assay: Live-cell confocal microscopy, intracellular location, MM96L; type: cell-based, human; conditions: spinning disc confocal, serum-free media, 1 and 4 μM cPF4PD-A488, 6 μM PF4P_pDI-A488, 1 μM cPF4Pext_pDI-A488
Method in brief: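 MM96L cells were grown in RPMI with 2 mM L-glutamine, 10 mM sodium pyruvate and 10% FBS, and plated at 16 000 per chamber-slide well overnight (37 °C, 5% CO2). Cells were washed into serum-free medium and stained with MitoTracker Red (100 nM final, 5 min). Medium was then replaced with Alexa Fluor 488-labeled peptide in serum-free medium. Cells were imaged live over time at 37 °C, 5% CO2.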

MDA-MB-231 cells [8] = assay: Live-cell confocal microscopy, intracellular location, MDA-MB-231; type: cell-based, human; conditions: spinning disc confocal, serum-free media, 4 μM (sub-lethal)
p53:MDM2 = conditions: read-out: inhibition of p53:MDM2; previously reported; cited from earlier work
[9] = test system: panel of cancerous and noncancerous cell lines, PBMCs and RBCs; assay: Cytotoxic activity across the panel of cell lines; type: cell-based, human; conditions: 24 h, resazurin (RBC 1 h hemolysis)
Method in brief: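 Cell lines and PBMCs (Ficoll-separated from PBS-diluted heparinized blood, PBS-washed) were read by 24 h resazurin fluorescence; PBMC data came from one experiment with three donors. RBCs were washed in PBS, then incubated at 0.25% v/v with peptide in PBS for 1 h at 37 °C. After pelleting, supernatant A415 gave hemoglobin release, with 0.1% Triton X-100 as 100% and PBS as 0%.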

MDM2, sequence (Q00987 whole entry): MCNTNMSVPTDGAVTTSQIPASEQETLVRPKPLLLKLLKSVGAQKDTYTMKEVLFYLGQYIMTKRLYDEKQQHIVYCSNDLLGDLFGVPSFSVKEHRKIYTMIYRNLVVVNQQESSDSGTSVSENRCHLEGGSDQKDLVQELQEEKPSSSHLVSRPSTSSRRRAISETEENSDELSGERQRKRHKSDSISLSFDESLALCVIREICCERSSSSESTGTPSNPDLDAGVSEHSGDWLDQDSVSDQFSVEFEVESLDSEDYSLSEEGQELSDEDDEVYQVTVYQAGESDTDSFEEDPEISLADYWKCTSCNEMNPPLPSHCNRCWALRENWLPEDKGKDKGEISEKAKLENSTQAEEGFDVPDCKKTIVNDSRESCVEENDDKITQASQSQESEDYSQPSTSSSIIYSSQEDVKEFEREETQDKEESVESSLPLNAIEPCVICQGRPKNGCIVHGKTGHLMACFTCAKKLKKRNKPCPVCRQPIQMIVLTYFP

Compound	remaining at 24 h, 50 μM [1]	CC50, MM96L (MM96L melanoma cells)	CC50 at 24 h [2]	CC50, MCF7 (MCF7 breast cancer cells)	CC50, HeLa [3]	CC50, HCT116 [4]	CC50 at 24 h [5]	CC50 at 24 h [6]	HC50 at 1 h (RBC hemolysis)	intracellular location, MM96L (MM96L cells)	other results
LQAPLTFEHYWALLTSGGSGGAPLYKKIIKKLLES-NH2 [PF4P_pDI]	60%	13.2 ± 0.7 µM	17.1 ± 1.6 µM	>32 µM	>32 µM	25.5 ± 2.1 µM	27.5 ± 2.3 µM	> 32 µM	> 64 µM		inhibition at 0.001 µM (MDM2; read-out: inhibition of F-pDI binding to MDM2): > 50%; inhibition at 0.001 µM (MDMX; read-out: inhibition of F-pDI binding to MDMX): > 50%
CQAPLYKKIIKKLLESGGSGGAPLYKKIIKKLLCES* A488 (sidechain bridge or staple) [cPF4PD-A488]										enter directly into the cell cytoplasm	EC50 (MDA-MB-231 cells [7]): 0.16 µM; EC50 (MCF7 cells): 0.65 µM; intracellular location, MDA-MB-231 (MDA-MB-231 cells [8]): entry of the labeled peptide into the cytoplasm was observed within two hours
CGGPLYKKIIKKLLESIIKKGGSGGSGGLTFEHYWAQLTGGC-NH2 (disulfide 1-42) [cPF4Pext_pDI]		2.5 ± 0.1 µM	7.2 ± 0.3 µM	18.6 ± 2.0 µM	∼32 ± 5 μM	11.7 ± 0.9 µM	19.1 ± 0.5 µM	4.3 ± 0.4 µM	> 64 µM		IC50 (MDMX): 0.08 µM
CC[C@H](C)[C@@H]1NC(=O)[C@H](CCCCN)NC(=O)[C@H](CCCCN)NC(=O)[C@H](Cc2ccc(O)cc2)NC(=O)[C@H](CC(C)C)NC(=O)[C@@H]2CCCN2C(=O)CNC(=O)CNC(=O)[C@@H](N)CSSC[C@@H](C(=O)N[C@@H](CCC(=O)O)C(=O)N[C@@H](CO)C(N)=O)NC(=O)[C@H](CC(C)C)NC(=O)[C@H](CCCCN)NC(=O)[C@H](CCCCN)NC(=O)[C@H]([C@@H](C)CC)NC(=O)[C@H]([C@@H](C)CC)NC(=O)[C@H](CCCCN)NC(=O)[C@H](CCCCN)NC(=O)[C@H](Cc2ccc(O)cc2)NC(=O)[C@H](CC(C)C)NC(=O)[C@@H]2CCCN2C(=O)[C@H](C)NC(=O)CNC(=O)CNC(=O)[C@H](CO)NC(=O)CNC(=O)CNC(=O)[C@H](CO)NC(=O)[C@H](CCC(=O)O)NC(=O)[C@H](CC(C)C)NC(=O)[C@H](CC(C)C)NC(=O)[C@H](CCCCN)NC(=O)[C@H](CCCCN)NC(=O)[C@H]([C@@H](C)CC)NC1=O [cPF4PD] (H-CGGPLYKKIIKKLLESGGSGGAPLYKKIIKKLCES-NH2; disulfide 1-33)	~75%		9.1 ± 0.7 µM				> 32 µM	9.1 ± 1.3 µM	> 64 µM		IC50, inhibition of F-pDI:MDM2 interaction (MDM2): did not inhibit; IC50, inhibition of F-pDI:MDMX interaction (MDMX): did not inhibit
A488 GCGGPLYKKIIKKLLESIIKKGGXGGSGGLTFEHYWAQLTGGC* (disulfide) [cPF4Pext_pDI-A488]										enter directly into the cell cytoplasm	
A488 LQAPLTFEHYWALLTSGGXGGAPLYKKIIKKLLES* [PF4P_pDI-A488]										enter directly into the cell cytoplasm	
LQAPLYKKIIKKLLESGGSGGAPLYKKIIKKLLES-NH2 [PF4PD]	20%	1.6 ± 0.1 µM	4.3 ± 0.2 µM	17.6 ± 2.0 µM	17.2 ± 2.2 µM	4.8 ± 0.8 µM	13.7 ± 2.2 µM	14 ± 0.9 µM	> 64 µM		IC50, inhibition of F-pDI:MDM2 interaction (MDM2): did not inhibit; IC50, inhibition of F-pDI:MDMX interaction (MDMX): did not inhibit
APLYKKIIKKLLES-NH2 [PF4P]		>32 µM	> 32 µM	>32 µM	>32 µM		> 32 µM	> 32 µM	> 64 µM		cytotoxic activity against the tested cells [9]: not active against any of the tested cells
